ChEMBL document CHEMBL4732082, “Development of novel benzimidazole-derived neddylation inhibitors for suppressing tumor growth invitro and invivo” (Eur J Med Chem, 2021)

How the values were obtained:
A549 [1] = test: Antiproliferative activity against human A549 cells assessed as inhibition of cell proliferation at 100 uM incubated for 48 hrs by CCK-8 assay relative to control; assay type: functional; set-up: scale not given: the % may be the effect or the level left
Summary of the method: (§1)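 Cells from ATCC, passaged six times, grown in DMEM with 10% FBS and penicillin/streptomycin at 37 °C under 5% CO2. Seeded at 2500 cells/well, cultured overnight, treated 48 h, viability read by CCK-8. Run in triplicate; values are the mean of three experiments.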

[2] = target: T1, NEDD8-activating enzyme E1 regulatory subunit (Homo sapiens) (UniProt Q13564); test: Inhibition of NAE (unknown origin)-mediated neddylation assessed as suppression of cullin1-Nedd8 adduct formation at 25 uM preincubated for 10 mins followed by ATP addition and measured after 30 mins by immunoblot analysis relative to control; conditions: time 40.0 min
T1 sequence (whole entry): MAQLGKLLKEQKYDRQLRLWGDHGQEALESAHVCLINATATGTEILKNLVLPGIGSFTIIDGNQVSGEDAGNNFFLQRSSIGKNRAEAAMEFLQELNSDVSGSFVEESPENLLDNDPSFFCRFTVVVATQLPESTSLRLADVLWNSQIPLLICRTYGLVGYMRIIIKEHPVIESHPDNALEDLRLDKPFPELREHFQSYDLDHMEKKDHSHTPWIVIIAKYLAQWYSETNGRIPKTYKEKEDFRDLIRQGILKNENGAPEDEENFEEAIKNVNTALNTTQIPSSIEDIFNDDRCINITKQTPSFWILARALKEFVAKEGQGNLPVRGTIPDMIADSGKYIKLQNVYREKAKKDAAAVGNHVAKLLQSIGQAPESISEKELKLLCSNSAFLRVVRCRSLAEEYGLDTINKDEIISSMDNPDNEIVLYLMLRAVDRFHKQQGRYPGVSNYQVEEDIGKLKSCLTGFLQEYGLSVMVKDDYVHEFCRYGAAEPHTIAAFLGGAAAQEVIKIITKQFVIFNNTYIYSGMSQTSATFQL

NCI-H1299 = test: Antiproliferative activity against human H1299 cells incubated for 48 hrs by CCK-8 assay; assay type: functional, cell-based; conditions: NCI-H1299, 48 h; summary of the method: as §1
A549 [3] = test: Antiproliferative activity against human A549 cells incubated for 48 hrs by CCK-8 assay; assay type: functional, cell-based; conditions: A549, 48 h; summary of the method: as §1
[4] = Cytotoxicity against human […] cells incubated for 48 hrs by CCK-8 assay; assay type: cell-based; summary of the method: as §1
BEAS-2B = test: Cytotoxicity against human BEAS-2B cells incubated for 48 hrs by CCK-8 assay; assay type: cell-based; summary of the method: as §1
[5] = target: T2, NEDD8-activating enzyme E1 catalytic subunit (Homo sapiens, UniProt Q8TBC4); test: Inhibition of NAE (unknown origin)-mediated neddylation assessed as suppression of cullin1-Nedd8 adduct formation preincubated for 10 mins followed by ATP addition and measured after 30 mins by immunoblot analysis
T2 sequence (Q8TBC4 whole entry): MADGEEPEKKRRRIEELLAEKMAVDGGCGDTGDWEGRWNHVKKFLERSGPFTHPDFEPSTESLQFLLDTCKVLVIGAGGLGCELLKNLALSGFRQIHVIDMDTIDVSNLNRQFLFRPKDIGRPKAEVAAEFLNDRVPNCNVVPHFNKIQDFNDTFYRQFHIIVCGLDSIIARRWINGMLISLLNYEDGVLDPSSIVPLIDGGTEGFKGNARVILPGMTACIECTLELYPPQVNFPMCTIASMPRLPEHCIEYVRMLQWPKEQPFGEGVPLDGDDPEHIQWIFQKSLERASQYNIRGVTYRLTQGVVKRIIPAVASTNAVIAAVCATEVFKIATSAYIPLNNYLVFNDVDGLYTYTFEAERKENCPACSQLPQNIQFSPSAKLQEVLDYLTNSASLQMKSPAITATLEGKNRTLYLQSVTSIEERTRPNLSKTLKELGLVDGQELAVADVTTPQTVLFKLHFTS

inhibition [2] [%] | Structure (SMILES) | Activity (A549 [1]) [%] | further results
57.4 | CCOc1nc2cccc(C(=O)NCCc3ccccc3Cl)c2n1Cc1ccc(-c2ccccc2-c2nnn[nH]2)cc1 | 36.6 | –
39.8 | CCOc1nc2cccc(C(=O)NOCc3ccccc3)c2n1Cc1ccc(-c2ccccc2-c2nnn[nH]2)cc1 | 24.3 | –
32.6 | CCCNC(=O)c1cccc2nc(OCC)n(Cc3ccc(-c4ccccc4-c4nnn[nH]4)cc3)c12 | 12.5 | –
28.6 | CCOc1nc2cccc(C(=O)N[C@H]3CC[C@H](C(=O)OC)CC3)c2n1Cc1ccc(-c2ccccc2-c2nnn[nH]2)cc1 | 9.2 | –
29.4 | CCOc1nc2cccc(C(=O)NCCCNC3CCCCC3)c2n1Cc1ccc(-c2ccccc2-c2nnn[nH]2)cc1 | 11.2 | –
39.8 | CCOc1nc2cccc(C(=O)Nc3ccncc3)c2n1Cc1ccc(-c2ccccc2-c2nnn[nH]2)cc1 | 39.5 | –
34.6 | CCOc1nc2cccc(C(=O)Nc3ccccc3)c2n1Cc1ccc(-c2ccccc2-c2nnn[nH]2)cc1 | 13.1 | –
30.9 | CCOc1nc2cccc(C(=O)NC3CC3)c2n1Cc1ccc(-c2ccccc2-c2nnn[nH]2)cc1 | 11.3 | –
34.2 | CCOc1nc2cccc(C(=O)OC(C)OC(=O)OC3CCCCC3)c2n1Cc1ccc(-c2ccccc2-c2noc(=O)[nH]2)cc1 (stereo not drawn) | 14.6 | –
48.9 | CCOc1nc2cccc(C(=O)NCc3ccccc3)c2n1Cc1ccc(-c2ccccc2-c2nnn[nH]2)cc1 | 54.5 | –
34.9 | CCOc1nc2cccc(C(=O)Nc3ccc4c(c3)OCO4)c2n1Cc1ccc(-c2ccccc2-c2nnn[nH]2)cc1 | 16.7 | –
86.7 | CCOc1nc2cccc(C(=O)NCCc3c(Cl)cccc3Cl)c2n1Cc1ccc(-c2ccccc2-c2nnn[nH]2)cc1 | 45.5 | –
47.5 | CCOc1nc2cccc(C(=O)NCCc3ccc([N+](=O)[O-])cc3)c2n1Cc1ccc(-c2ccccc2-c2nnn[nH]2)cc1 | 53.5 | –
64.6 | CCOc1nc2cccc(C(=O)NCCCCc3ccccc3)c2n1Cc1ccc(-c2ccccc2-c2nnn[nH]2)cc1 | <20 | –
43.2 | CCOc1nc2ccc(C(=O)OC(C)OC(=O)OC3CCCCC3)cc2n1Cc1ccc(-c2ccccc2-c2nnn[nH]2)cc1 (stereo not drawn) | 56.9 | –
60.9 | CCOc1nc2cccc(C(=O)Nc3ccc(S(N)(=O)=O)cc3)c2n1Cc1ccc(-c2ccccc2-c2nnn[nH]2)cc1 | 54.4 | –
44.7 | CCOc1nc2cc(C(=O)OC(C)OC(=O)OC3CCCCC3)ccc2n1Cc1ccc(-c2ccccc2-c2nnn[nH]2)cc1 (stereo not drawn) | 33.3 | –
47.9 | CCOc1nc2cccc(C(=O)NCc3ccc4c(c3)OCO4)c2n1Cc1ccc(-c2ccccc2-c2nnn[nH]2)cc1 | 53.19 | –
46.5 | CCOC(=O)CNC(=O)c1cccc2nc(OCC)n(Cc3ccc(-c4ccccc4-c4nnn[nH]4)cc3)c12 | 32.7 | –
45.3 | CCOc1nc2cccc(C(=O)Nc3ccc(F)cc3)c2n1Cc1ccc(-c2ccccc2-c2nnn[nH]2)cc1 | 66.3 | –
90.5 | NS(=O)(=O)OC[C@@H]1C[C@@H](n2ccc3c(N[C@H]4CCc5ccccc54)ncnc32)C[C@@H]1O [PEVONEDISTAT] | 91.4 | IC50 (NCI-H1299): 0.49 µM; IC50 (A549 [3]): 0.63 µM; IC50 [4]: 4.03 µM; IC50 (BEAS-2B): 1.22 µM
87.8 | CCOc1nc2cccc(C(=O)OC(C)OC(=O)OC3CCCCC3)c2n1Cc1ccc(-c2ccccc2-c2nn[nH]n2)cc1 (stereo not drawn) [CANDESARTAN CILEXETIL] | 69.2 | IC50 (A549 [3]): 65.9 µM; IC50 [4]: 82.7 µM; IC50 (BEAS-2B): 79.8 µM

inhibition [2] [%] | Structure (SMILES) | Activity (A549 [1]) [%] | further results
32.6 | CCCC(=O)N(Cc1ccc(-c2ccccc2-c2nnn[nH]2)cc1)c1ccccc1C(=O)OC(C)OC(=O)OC1CCCCC1 (stereo not drawn) | 15.2 | –
32.1 | CCOc1nc2cccc(C(=O)NCCc3ccc(C)cc3)c2n1Cc1ccc(-c2ccccc2-c2nnn[nH]2)cc1 | 15.7 | –
36.8 | CCOc1nc2cccc(C(=O)NC3CCCCC3)c2n1Cc1ccc(-c2ccccc2-c2nnn[nH]2)cc1 | 12.1 | –
29.5 | CCOc1nc2cccc(C(=O)NCCCN(C)C)c2n1Cc1ccc(-c2ccccc2-c2nnn[nH]2)cc1 | 9.8 | –
43.6 | CCOc1nc2cccc(C(=O)NCCc3cccc(OC)c3)c2n1Cc1ccc(-c2ccccc2-c2nnn[nH]2)cc1 | 57.7 | –
35.7 | CCOc1nc2cccc(C(=O)NCCc3ccc4c(c3)OCO4)c2n1Cc1ccc(-c2ccccc2-c2nnn[nH]2)cc1 | 14.2 | –
39.4 | CCOc1nc2cccc(C(=O)NCCc3ccccc3)c2n1Cc1ccc(-c2ccccc2-c2nnn[nH]2)cc1 | 43.8 | –
66.1 | CCOc1nc2cccc(C(=O)NCCc3ccc(Br)cc3)c2n1Cc1ccc(-c2ccccc2-c2nnn[nH]2)cc1 | 51.4 | –
29.5 | CCOc1nc2cccc(C(=O)OC(C)OC(=O)OC3CCCCC3)c2n1Cc1ccc(-c2ccccc2)cc1 (stereo not drawn) | 34.2 | –
37.5 | CCOc1nc2cccc(C(=O)NCc3ccco3)c2n1Cc1ccc(-c2ccccc2-c2nnn[nH]2)cc1 | 18.9 | –
18.9 | CCOc1nc2ccccc2n1Cc1ccc(-c2ccccc2-c2nn[nH]n2)cc1 | 9.5 | –
27.9 | CCOc1nc2cccc(C(=O)NCCCOC)c2n1Cc1ccc(-c2ccccc2-c2nnn[nH]2)cc1 | 10.1 | –
41.2 | CCOc1nc2cccc(C(=O)OC(C)OC(=O)OC3CCCCC3)c2n1Cc1ccc(-c2ccccc2-c2nnnn2C)cc1 (stereo not drawn) | 16.8 | –
35.7 | CCOc1nc2cccc(C(=O)NC(c3ccccc3)c3ccccc3)c2n1Cc1ccc(-c2ccccc2-c2nnn[nH]2)cc1 | 31.6 | –
25.8 | CCOc1nc2cccc(C(=O)Nc3ccc(OC)cc3)c2n1Cc1ccc(-c2ccccc2-c2nnn[nH]2)cc1 | 10.5 | –
47.6 | CCOc1nc2cccc(C(=O)NCCc3ccc(Cl)cc3)c2n1Cc1ccc(-c2ccccc2-c2nnn[nH]2)cc1 | 36.2 | –
82.9 | CCOc1nc2cccc(C(=O)NCCc3cc(Cl)ccc3Cl)c2n1Cc1ccc(-c2ccccc2-c2nnn[nH]2)cc1 | 77.6 | IC50 (NCI-H1299): 36.7 µM; IC50 (A549 [3]): 39.3 µM; IC50 [4]: 64.9 µM; IC50 [5]: 6.67 µM; IC50 (BEAS-2B): 80.8 µM
74.7 | CCOc1nc2cccc(C(=O)NCCc3c[nH]c4ccccc34)c2n1Cc1ccc(-c2ccccc2-c2nnn[nH]2)cc1 | 71.6 | IC50 (NCI-H1299): 18.2 µM; IC50 (A549 [3]): 19.1 µM; IC50 [4]: 44.7 µM; IC50 [5]: 9.94 µM; IC50 (BEAS-2B): 37.9 µM
35.8 | CCOc1nc2cccc(C(=O)NCCc3ccc(F)cc3F)c2n1Cc1ccc(-c2ccccc2-c2nnn[nH]2)cc1 | 12.5 | –
38.1 | CCOc1nc2cccc(C(=O)NCc3ccc(F)cc3)c2n1Cc1ccc(-c2ccccc2-c2nnn[nH]2)cc1 | 35.4 | –
39.7 | CCOc1nc2cccc(C(=O)NC3CCCC3)c2n1Cc1ccc(-c2ccccc2-c2nnn[nH]2)cc1 | 11.9 | –
